Biological target: T1, Hexokinase-4 (Homo sapiens) (UniProt P35557)
T1 sequence (whole entry): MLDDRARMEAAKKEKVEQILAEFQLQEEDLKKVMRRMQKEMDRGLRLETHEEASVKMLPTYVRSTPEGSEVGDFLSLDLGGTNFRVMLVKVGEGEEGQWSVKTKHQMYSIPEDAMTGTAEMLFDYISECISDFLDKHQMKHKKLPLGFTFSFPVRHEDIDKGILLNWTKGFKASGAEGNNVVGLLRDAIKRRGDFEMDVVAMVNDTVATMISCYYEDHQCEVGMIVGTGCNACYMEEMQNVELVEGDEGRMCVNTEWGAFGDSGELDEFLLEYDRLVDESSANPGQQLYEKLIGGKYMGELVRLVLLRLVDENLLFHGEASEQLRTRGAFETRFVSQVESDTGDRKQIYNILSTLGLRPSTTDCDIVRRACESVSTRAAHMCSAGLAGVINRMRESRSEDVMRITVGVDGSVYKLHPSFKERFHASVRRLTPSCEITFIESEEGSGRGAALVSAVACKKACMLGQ
Experiment: Activation of human recombinant glucokinase assessed as concentration required for 1.5 fold increase in enzymatic activity
In short: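 Human recombinant GK; activator at fixed concentrations from ∼0.010 to 30 μM, each in duplicate, with glucose held at 5 mM. SC1.5 is the activator concentration giving a 1.5-fold rise in enzymatic activity over untreated GK. Assay CV was about 15%.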

Activity: 0.065 µM
SMILES: CS(=O)(=O)c1ccc(C(CC2CCCC2)C(=O)Nc2nccs2)cc1[N+](=O)[O-] (racemic)
